Laboratory results from ChEMBL document CHEMBL1127415 (J Med Chem, 1994).

Tests used:
[1] = biological target: T1, Type-1 angiotensin II receptor (Oryctolagus cuniculus, UniProt P34976); experiment: In vitro binding affinity for angiotensin II AT1 receptor in rabbit aorta; format: tissue-based
T1 sequence (P34976 whole entry): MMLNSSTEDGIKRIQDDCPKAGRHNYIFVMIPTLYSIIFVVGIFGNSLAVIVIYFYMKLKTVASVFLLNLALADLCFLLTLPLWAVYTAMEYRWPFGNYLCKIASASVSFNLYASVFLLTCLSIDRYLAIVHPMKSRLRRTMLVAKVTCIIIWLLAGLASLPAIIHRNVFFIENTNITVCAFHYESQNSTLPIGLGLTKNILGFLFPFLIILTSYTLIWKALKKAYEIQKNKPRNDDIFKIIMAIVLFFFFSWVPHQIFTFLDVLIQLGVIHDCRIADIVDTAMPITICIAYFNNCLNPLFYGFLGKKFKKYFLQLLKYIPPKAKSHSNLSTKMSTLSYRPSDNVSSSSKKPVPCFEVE
Outline: (§1)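 Radioligand binding IC50 values. AT1 was measured on rabbit aortic receptor preparations and AT2 on rat midbrain receptor preparations.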

Rattus norvegicus [2] = experiment: The duration of action for the % peak inhibition of angiotensin II pressor response for dose of 0.3 mg/kg peroral administration in conscious rats.; format: functional; conditions: route oral
Outline: (§2)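 Conscious normotensive rats received antagonists as potassium salts, iv or po. Pressor responses to exogenous AII were measured repeatedly after dosing and reported as % peak inhibition (mean ± SE) and duration of action in h. Methoxamine pressor response served as a specificity check.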

Rattus norvegicus [3] = experiment: The duration of action for the % peak inhibition of angiotensin II pressor response for dose of 0.1 mg/kg intravenous administration in conscious rats.; format: functional; outline: as §2
Rattus norvegicus [4] = experiment: The compound was evaluated for the % peak inhibition of angiotensin II pressor response for dose of 0.3 mg/kg peroral administration in conscious rats.; format: functional; conditions: route oral; outline: as §2
Rattus norvegicus [5] = experiment: The compound was evaluated for the % peak inhibition of angiotensin II pressor response for dose of 0.1 mg/kg intravenous administration in conscious rats.; format: functional; outline: as §2
[6] = biological target: T2, Type-2 angiotensin II receptor (Rattus norvegicus, UniProt P35351); experiment: In vitro binding affinity for angiotensin II AT2 receptor in rat midbrain; outline: as §1
T2 sequence (P35351 whole entry): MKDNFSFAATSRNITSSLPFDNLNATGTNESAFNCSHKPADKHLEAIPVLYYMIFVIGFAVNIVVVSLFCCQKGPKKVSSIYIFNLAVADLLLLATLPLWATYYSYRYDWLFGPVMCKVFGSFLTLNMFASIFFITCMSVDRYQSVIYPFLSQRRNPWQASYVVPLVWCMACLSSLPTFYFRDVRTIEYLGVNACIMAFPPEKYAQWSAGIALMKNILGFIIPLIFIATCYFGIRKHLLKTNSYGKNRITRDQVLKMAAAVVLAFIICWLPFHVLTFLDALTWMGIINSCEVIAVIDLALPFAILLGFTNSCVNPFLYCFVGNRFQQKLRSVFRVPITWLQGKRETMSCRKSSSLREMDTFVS

Rattus norvegicus [7] = experiment: The duration of action for the % peak inhibition of angiotensin II pressor response for dose of 1.0 mg/kg intravenous administration in conscious rats.; format: functional; outline: as §2
Rattus norvegicus [8] = experiment: The compound was evaluated for the % peak inhibition of angiotensin II pressor response for dose of 1.0 mg/kg intravenous administration in conscious rats.; format: functional; outline: as §2
Macaca mulatta [9] = experiment: The compound was evaluated for the ED50 for inhibition of A II pressor response in rhesus monkeys for intravenous administration
Rattus norvegicus [10] = experiment: The duration of action for the % peak inhibition of angiotensin II pressor response for dose of 0.03 mg/kg intravenous administration in conscious rats.
[11] = biological target: T3, Angiotensin II receptor (Rattus norvegicus) (UniProt P29089+P25095+P35351)
T3 sequence (P25095 whole entry, looked up, one chain of several): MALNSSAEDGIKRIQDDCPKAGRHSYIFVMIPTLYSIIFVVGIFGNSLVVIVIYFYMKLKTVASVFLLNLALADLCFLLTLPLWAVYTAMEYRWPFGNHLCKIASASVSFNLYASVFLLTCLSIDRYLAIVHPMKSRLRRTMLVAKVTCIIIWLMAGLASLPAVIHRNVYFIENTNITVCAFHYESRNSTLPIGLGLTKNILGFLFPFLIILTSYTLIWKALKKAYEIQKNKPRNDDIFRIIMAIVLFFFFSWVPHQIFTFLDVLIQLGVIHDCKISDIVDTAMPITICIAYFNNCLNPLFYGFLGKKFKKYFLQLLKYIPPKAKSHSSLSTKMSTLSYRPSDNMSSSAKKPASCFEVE
T3 sequence (P29089 whole entry, looked up, one chain of several): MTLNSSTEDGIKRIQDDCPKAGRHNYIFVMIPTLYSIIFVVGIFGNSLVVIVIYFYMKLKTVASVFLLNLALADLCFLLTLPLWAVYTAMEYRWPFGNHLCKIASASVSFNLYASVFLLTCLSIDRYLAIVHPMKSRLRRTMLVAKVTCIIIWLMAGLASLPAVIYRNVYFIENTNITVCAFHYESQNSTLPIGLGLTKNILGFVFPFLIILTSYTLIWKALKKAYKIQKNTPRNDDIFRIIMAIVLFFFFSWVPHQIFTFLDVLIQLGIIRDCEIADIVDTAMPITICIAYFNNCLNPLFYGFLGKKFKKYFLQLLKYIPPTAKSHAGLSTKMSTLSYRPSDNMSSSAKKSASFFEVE

Macaca mulatta [12] = experiment: The duration of action for the % peak inhibition of A II pressor response for dose of 0.1 mg/kg peroral administration in rhesus monkeys.; conditions: route oral
Rattus norvegicus [13] = experiment: The compound was evaluated for the ED50 for inhibition of A II pressor response in rats for intravenous administration
Canis familiaris [14] = experiment: The compound was evaluated for the ED50 for inhibition of A II pressor response in dogs for peroral administration.
[15] = biological target: T3, Angiotensin II receptor (Rattus norvegicus); remark: listed apart in the source
[16] = Ratio of the of A II pressor responses in dog, p.o./i.v.; format: functional
Outline: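 Conscious normotensive mongrel dogs with an arterial catheter for continuous mean arterial pressure and vein catheters for dosing. Patency checked with norepinephrine 1.6 μg/kg iv. AII 0.1 μg/kg iv boluses given at –45, –30 and –15 min. Antagonist given iv or by oral gavage at 0 min, then AII rechallenged repeatedly to 6 h (24 h if needed). Ratio is oral ED50 divided by iv ED50.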

[17] = Ratio of the of A II pressor responses in rhesus monkey, p.o./i.v.; format: functional
Outline: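 Sodium/volume-depleted rhesus monkeys dosed iv or orally; inhibition of the AII pressor response tracked over time. Ratio is oral ED50 divided by iv ED50.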

[18] = biological target: T3, Angiotensin II receptor (Rattus norvegicus); remark: listed apart in the source
[19] = Ratio of the of A II pressor responses in rat, p.o./i.v.; format: functional
Outline: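 Conscious normotensive rats; potassium salt given iv or orally; inhibition of the pressor response to exogenous iv AII followed over time. Ratio is oral ED50 divided by iv ED50.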

Rattus norvegicus [20] = experiment: The compound was evaluated for the % peak inhibition of angiotensin II pressor response for dose of 1.0 mg/kg peroral administration in conscious rats.; format: functional; conditions: route oral; outline: as §2
Macaca mulatta [21] = experiment: The compound was evaluated for the ED50 for inhibition of A II pressor response in rhesus monkeys for peroral administration.
Rattus norvegicus [22] = experiment: The compound was evaluated for the % peak inhibition of angiotensin II pressor response for dose of 0.1 mg/kg peroral administration in conscious rats.; format: functional; conditions: route oral; outline: as §2
Rattus norvegicus [23] = experiment: The duration of action for the % peak inhibition of angiotensin II pressor response for dose of 1.0 mg/kg peroral administration in conscious rats.; format: functional; conditions: route oral; outline: as §2
Canis familiaris [24] = experiment: The compound was evaluated for the ED50 for inhibition of A II pressor response in dogs for intravenous administration
Rattus norvegicus [25] = experiment: The compound was evaluated for the ED50 for inhibition of A II pressor response in rat for peroral administration.
Rattus norvegicus [26] = experiment: The duration of action for the % peak inhibition of angiotensin II pressor response for dose of 0.1 mg/kg perol administration in conscious rats.; format: functional; outline: as §2
Rattus norvegicus [27] = experiment: The compound was evaluated for the % peak inhibition of angiotensin II pressor response for dose of 0.1 mg/kg perol administration in conscious rats.; format: functional; outline: as §2
Rattus norvegicus [28] = experiment: The compound was evaluated for the ED50 for inhibition of A II pressor response in rat for intravenous administration

CCc1nc2c(C)cc(C)nc2n1Cc1ccc(-c2ccccc2S(=O)(=O)NC(=O)C2CC2)cc1 gave an IC50 [1] of 0.68 nM, a Duration (Rattus norvegicus [2]) of over 6 h and a Duration (Rattus norvegicus [3]) of over 6 h. For the same molecule, the inhibition in vivo at 0.3 mg/kg (Rattus norvegicus [4]) was 99%, the inhibition in vivo at 0.1 mg/kg (Rattus norvegicus [5]) was 95% and the IC50 [6] was 2400 nM.

CCc1nc2c(C)cc(C)nc2n1Cc1ccc(-c2ccccc2S(=O)(=O)NC(C)=O)cc1 gave a Duration (Rattus norvegicus [7]) of 3.5 h, an IC50 [1] of 2.2 nM and an inhibition in vivo at 1 mg/kg (Rattus norvegicus [8]) of 100%. It also gave an IC50 [6] of over 10000 nM.

For CCc1nc2c(C)cc(C)nc2n1Cc1ccc(-c2ccccc2S(=O)(=O)NC(=O)c2ccccc2)cc1, the ED50 (Macaca mulatta [9]) was 0.036 mg/kg, the Duration (Rattus norvegicus [10]) was 6 h and the Duration [11] was over 5 h. For the same molecule, the Duration (Macaca mulatta [12]) was about 3 h, the ED50 (Rattus norvegicus [13]) was 0.014 mg/kg and the ED50 (Canis familiaris [14]) was 0.035 mg/kg. For the same molecule, the Duration [15] was over 5 h, the IC50 [1] was 0.2 nM and the Ratio [16] was 2. It also gave a Ratio [17] of 3, a Duration (Rattus norvegicus [3]) of 6 h and a Duration [18] of 4 h. The Ratio [19] was 5, the inhibition in vivo at 1 mg/kg (Rattus norvegicus [20]) was 99% and the ED50 (Macaca mulatta [21]) was 0.1 mg/kg. It also gave an inhibition in vivo at 0.1 mg/kg (Rattus norvegicus [22]) of 64%, a Duration (Rattus norvegicus [23]) of over 6 h and an ED50 (Canis familiaris [24]) of 0.017 mg/kg. For the same molecule, the inhibition in vivo at 0.1 mg/kg (Rattus norvegicus [5]) was 94% and the IC50 [6] was 2900 nM.

CCc1nc2c(C)cc(C)nc2n1Cc1ccc(-c2ccccc2-c2nn[nH]n2)cc1 [L-158809] gave an ED50 (Rattus norvegicus [25]) of 0.023 mg/kg, a Duration (Rattus norvegicus [3]) of over 6 h and a Duration (Rattus norvegicus [26]) of over 6 h. It also gave an inhibition in vivo at 0.1 mg/kg (Rattus norvegicus [27]) of 75%, an ED50 (Rattus norvegicus [28]) of 0.029 mg/kg and an inhibition in vivo at 0.1 mg/kg (Rattus norvegicus [5]) of 85%. It also gave an IC50 [6] of 50000 nM.

CCc1nc2c(C)cc(C)nc2n1Cc1ccc(-c2ccccc2S(=O)(=O)NC(=O)C(C)C)cc1 gave an IC50 [1] of 0.21 nM, a Duration (Rattus norvegicus [3]) of 5 h and an inhibition in vivo at 0.1 mg/kg (Rattus norvegicus [5]) of 100%. The IC50 [6] was 1800 nM.

CCCCc1nc(Cl)c(C(=O)O)n1Cc1ccc(-c2ccccc2-c2nn[nH]n2)cc1 [CARBOXYLIC ACID METABOLITE] showed an IC50 [6] of 50000 nM.

With CCCCc1nc(Cl)c(CO)n1Cc1ccc(-c2ccccc2-c2nnn[nH]2)cc1 [LOSARTAN] the ED50 (Rattus norvegicus [25]) was 0.66 mg/kg and the ED50 (Rattus norvegicus [28]) was 0.28 mg/kg.

With CCCC(=O)NS(=O)(=O)c1ccccc1-c1ccc(Cn2c(CC)nc3c(C)cc(C)nc32)cc1 the Duration (Rattus norvegicus [7]) was over 6 h, the IC50 [1] was 0.27 nM and the inhibition in vivo at 1 mg/kg (Rattus norvegicus [8]) was 99%. It also gave an IC50 [6] of 3600 nM.
